Measurements as given in ChEMBL document CHEMBL4350958, “Rational Design of Short Peptide Variants by Using Kunitzin-RE, an Amphibian-Derived Bioactivity Peptide, for Acquired Potent Broad-Spectrum Antimicrobial and Improved Therapeutic Potential of Commensalism Coinfection of Pathogens” (J Med Chem, 2019).
Values after ≈ are worked out from the molar mass of the structure shown. Where a SMILES comes first, the peptide text is derived from it.

Key:
[1] = Antibacterial activity against Salmonella pullorum ATCC 7913 measured after 24 hrs; assay type: functional, Salmonella enterica subsp. enterica serovar Pullorum; settings: Salmonella enterica, ATCC 7913, 24 h
Procedure, shortened: (§1)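 Broth microdilution adapted from NCCLS. Mid-log bacteria were diluted in MHB to a final (0.5–1) × 10^5 CFU mL−1. Peptides were serially diluted in 0.2% BSA and mixed with an equal volume of cells. After 24 h at 37 °C, MIC was read at A492 as the lowest concentration inhibiting 95% of growth. At least three independent experiments, each with three technical replicates.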

Candida albicans [2] = assay: Antifungal activity against Candida albicans cgmcc2.2086 measured after 48 hrs in presence of ZnCl by broth microdilution method; assay type: functional; settings: cgmcc2.2086, 48 h
[3] = Bactericidal activity against Salmonella pullorum ATCC 7913 incubated for 24 hrs followed by replating on agar plate and measured after overnight incubation; assay type: functional, Salmonella enterica subsp. enterica serovar Pullorum; settings: Salmonella enterica, ATCC 7913, 24 h; read-out: MBC>99.9
Procedure, shortened: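 Mid-log bacteria diluted in MHB to (0.5–1) × 10^5 CFU/mL and mixed 1:1 with peptide serially diluted in 0.2% BSA. After 24 h at 37 °C, 50 μL of each mixture was plated on agar and incubated overnight. MBC taken as the lowest concentration killing >99.9% of cells. At least three independent experiments, each with three technical replicates.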

Staphylococcus aureus [4] = assay: Antibacterial activity against Staphylococcus aureus ATCC 29213 measured after 18 to 24 hrs in presence of ZnCl2; assay type: functional
Procedure, shortened: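 MIC broth microdilution (MHB, 0.2% BSA peptide diluent, A492, 95% inhibition) run in the presence of physiological salts at final concentrations of 6 μM NH4Cl or 8 μM ZnCl2. Three independent assays, each with three technical replicates.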

Candida albicans [5] = assay: Antifungal activity against Candida albicans cgmcc2.2086 measured after 48 hrs in presence of FeCl by broth microdilution method; assay type: functional; settings: cgmcc2.2086, 48 h
[6] = Conformational stability in 50% trifluoro-ethyl alcohol assessed as alpha-helical structural propensity by measuring absorption spectra at minimum dichroic band at 35 uM by CD spectra analysis; assay type: physicochemical
Procedure, shortened: (§2)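 CD spectra from 190 to 250 nm of peptide at 35 μM in 10 mM PBS, 30 mM SDS micelles or 50% TFE, recorded in a 1.0-mm quartz cell. Ellipticity was converted to mean residue ellipticity. Three independent scans, each averaged over more than 3 runs.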

Staphylococcus aureus [7] = assay: Antibacterial activity against Staphylococcus aureus ATCC 29213 measured after 18 to 24 hrs in presence of MgCl2; assay type: functional
[8] = Therapeutic index, ratio of MHC10 for hemolytic activity in human RBC to MIC95 against Staphylococcus aureus ATCC 29213; assay type: toxicity; settings: human red blood cells (erythrocytes), read-out: TI
Procedure, shortened: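 Therapeutic index = MHC divided by MIC. MHC is the lowest concentration giving >10% lysis of human RBC (1 h, 37 °C, 1-128 µM, A576). MIC is 95% growth inhibition by broth microdilution: bacteria in MHB 24 h at 37 °C; Candida in MOPS-buffered RPMI 1640 at (0.5–1) × 10^3 CFU mL−1, 48 h at 28 °C.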

Salmonella typhimurium = assay: Antibacterial activity against Salmonella typhimurium C7731 measured after 24 hrs; assay type: functional, Salmonella enterica subsp. enterica serovar Typhimurium; settings: Salmonella enterica, C7731, 24 h; procedure, shortened: as §1
[9] = Conformational stability in sodium dodecyl sulfate at 35 uM by CD spectra analysis; assay type: physicochemical; procedure, shortened: as §2
Escherichia coli [10] = assay: Induction of outer membrane permeabilization in Escherichia coli ATCC 25922 at 64 uM by NPN-dye based assay relative to control
Procedure, shortened: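 Mid-log E. coli ATCC 25922 (OD600 0.2) incubated 30 min with NPN (10 μM) in 5 mM HEPES pH 7.4 with 5 mM glucose, then mixed 1:1 with peptide (1–64 μM). Fluorescence (ex 350/em 420 nm) recorded until it plateaued. Percent NPN uptake calculated relative to no peptide and to 10 μg/mL polymyxin B. Three independent experiments, triplicates.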

Staphylococcus aureus [11] = assay: Antibacterial activity against Staphylococcus aureus ATCC 29213 measured after 24 hrs; assay type: functional; settings: ATCC 29213, 24 h
Procedure, shortened: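 Broth microdilution modified from NCCLS. Mid-log bacteria at (0.5–1) × 10^5 CFU mL−1 in MHB, mixed with peptides serially diluted in 0.2% BSA. Incubated 24 h at 37 °C, read at A492. MIC taken as lowest concentration giving 95% growth inhibition. At least three independent experiments, each with three technical replicates.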

Lipopolysaccharide (LPS) = assay: Displacement of BODIPY-TR-cadaverine from Escherichia coli O111:B4 LPS after 1 hr by spectrofluorophotometric method
Procedure, shortened: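 LPS from E. coli O111:B4 (50 μg/mL) preincubated 4 h with BODIPY-TR-cadaverine (5 μg/mL) in 50 mM Tris, pH 7.4. Mixed with equal volume of peptide (1-64 µM) and incubated 1 h at 37 °C, then fluorescence read. %ΔF = (Fobs−F0)/(F100−F0)×100, with 10 μg mL-1 polymyxin B defining F100. Three technical replicates per experiment.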

Escherichia coli [12] = assay: Antibacterial activity against Escherichia coli ATCC 25922 measured after 18 to 24 hrs in presence of KCl; assay type: functional
[13] = Hemolytic activity in human RBC at 128 uM measured after 1 hr relative to control; assay type: ADME, cell-based, Erythrocyte; settings: human red blood cells (erythrocytes), read-out: Activity
Procedure, shortened: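 Fresh human erythrocytes at ~1% (v/v) in PBS pH 7.4, mixed with equal volume of peptide (1-128 µM) for 1 h at 37 °C. After centrifugation, hemoglobin in the supernatant read at 576 nm. Untreated cells set 0% and 0.1% Triton X-100 set 100% hemolysis. At least three independent experiments, each in triplicate.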

Candida albicans [14] = assay: Antifungal activity against Candida albicans cgmcc2.2086 measured after 48 hrs in presence of NaCl by broth microdilution method; assay type: functional; settings: cgmcc2.2086, 48 h
Candida tropicalis = assay: Fungicidal activity against Candida tropicalis cgmcc2.1975 incubated for 48 hrs followed by replating on YM agar plate and measured after 48 hrs; assay type: functional
Procedure, shortened: (§3)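 Yeast diluted in MOPS-buffered RPMI 1640 to (0.5–1) × 10^3 CFU/mL (CLSI M27-A2, modified) and mixed 1:1 with peptide serially diluted in 0.2% BSA. After 48 h at 28 °C, 50 μL per well was plated on YM agar and incubated 48 h at 28 °C. MFC taken as the lowest concentration killing ≥99.9% of cells. Three or more independent experiments, triplicate wells.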

Candida parapsilosis = assay: Fungicidal activity against Candida parapsilosis cgmcc2.3989 incubated for 48 hrs followed by replating on YM agar plate and measured after 48 hrs; assay type: functional; procedure, shortened: as §3
Candida albicans [15] = assay: Fungicidal activity against Candida albicans cgmcc2.2086 incubated for 48 hrs followed by replating on YM agar plate and measured after 48 hrs; assay type: functional; procedure, shortened: as §3
Candida albicans [16] = assay: Antifungal activity against Candida albicans cgmcc2.2086 assessed as ratio of MIC95 in presence of NaCl to in absence of NaCl; assay type: functional
[17] = Conformational stability in sodium dodecyl sulfate assessed as beta-sheet conformation by measuring absorption spectra at minimum dichroic band at 35 uM by CD spectra analysis; assay type: physicochemical; procedure, shortened: as §2
[18] = Conformational stability in sodium dodecyl sulfate assessed as beta-sheet conformation by measuring absorption spectra at maximum dichroic band at 35 uM by CD spectra analysis; assay type: physicochemical; procedure, shortened: as §2

## CC[C@H](C)[C@H](NC(=O)[C@H](CCCCN)NC(=O)[C@H](C)NC(=O)[C@H](C)N)C(=O)N[C@H](C(=O)N[C@@H](CC(C)C)C(=O)N[C@@H](CC(N)=O)C(=O)N1CCC[C@H]1C(=O)N[C@@H](CCCCN)C(=O)N[C@@H](Cc1ccccc1)C(=O)N[C@@H](CCCNC(=N)N)C(=O)N[C@@H](CS)C(=O)N[C@@H](CCCCN)C(=O)N[C@@H](C)C(=O)N[C@@H](C)C(=O)N[C@@H](Cc1ccccc1)C(=O)N[C@@H](CS)C(N)=O)[C@@H](C)CC (H-AAKIILNPKFRCKAAFC-NH2)
[1]
  MIC95: 64 µM (≈ 121 µg/mL)
Candida albicans [2]
  MIC95: > 128 µM
[3]
  MBC: > 128 µM
Staphylococcus aureus [4]
  MIC95: > 128 µM
Candida albicans [5]
  MIC95: > 128 µM
[6]
  Stability: Unstable
Staphylococcus aureus [7]
  MIC95: > 128 µM
[8]
  selectivity ratio: 0.3
Salmonella typhimurium
  MIC95: > 128 µM
[9]
  Stability: Unstable
Escherichia coli [10]
  Activity: 35%
Staphylococcus aureus [11]
  MIC95: > 128 µM
Lipopolysaccharide (LPS)
  Activity: Dose-dependent effect
Escherichia coli [12]
  MIC95: 32 µM
[13]
  hemolysis at 1 h, 128 µM: 20%
Candida albicans [14]
  MIC95: > 128 µM

## CC[C@H](C)[C@H](NC(=O)CN)C(=O)NCC(=O)N[C@@H](C)C(=O)N[C@H](C(=O)N[C@@H](CC(C)C)C(=O)N[C@@H](CCCCN)C(=O)N[C@H](C(=O)N[C@@H](CC(C)C)C(=O)N[C@H](C(=O)N[C@H](C(=O)NCC(=O)N[C@@H](CC(C)C)C(=O)N1CCC[C@H]1C(=O)N[C@@H](C)C(=O)N[C@@H](CC(C)C)C(=O)N[C@H](C(=O)N[C@@H](CO)C(=O)N[C@@H](Cc1c[nH]c2ccccc12)C(=O)N[C@H](C(=O)N[C@@H](CCCCN)C(=O)N[C@@H](CCCNC(=N)N)C(=O)N[C@@H](CCCCN)C(=O)N[C@@H](CCCNC(=N)N)C(=O)N[C@@H](CCC(N)=O)C(=O)N[C@@H](CCC(N)=O)C(N)=O)[C@@H](C)CC)[C@@H](C)CC)[C@@H](C)O)[C@@H](C)O)C(C)C)C(C)C [MELITTIN]
[1]
  MIC95: 2 µM (≈ 5.69 µg/mL)
Candida albicans [2]
  MIC95: 4 µM
[3]
  MBC: 2 µM (≈ 5.69 µg/mL)
Staphylococcus aureus [4]
  MIC95: 4 µM
Candida tropicalis
  MFC<=99.9: 4 µM (≈ 11.4 µg/mL)
Candida albicans [5]
  MIC95: 4 µM
Staphylococcus aureus [7]
  MIC95: 4 µM
[8]
  selectivity ratio: 0.35
Salmonella typhimurium
  MIC95: 2 µM (≈ 5.69 µg/mL)
Staphylococcus aureus [11]
  MIC95: 4 µM (≈ 11.4 µg/mL)
Lipopolysaccharide (LPS)
  Activity: Dose-dependent effect
Candida parapsilosis
  MFC<=99.9: 4 µM (≈ 11.4 µg/mL)
Escherichia coli [12]
  MIC95: 2 µM
[13]
  hemolysis at 1 h, 128 µM: 84 to 94%
Candida albicans [15]
  MFC<=99.9: 8 µM (≈ 22.8 µg/mL)
Candida albicans [14]
  MIC95: 8 µM

## H-AARIILRWRFR-NH2
[1]
  MIC95: 2 µM
Candida albicans [2]
  MIC95: 8 µM
[3]
  MBC: 4 µM
Staphylococcus aureus [4]
  MIC95: 1 µM
Candida tropicalis
  MFC<=99.9: 4 µM
Candida albicans [5]
  MIC95: 8 µM
[6]
  Activity: 208 to 222 nm
Staphylococcus aureus [7]
  MIC95: 2 µM
[8]
  selectivity ratio: 215
Salmonella typhimurium
  MIC95: 4 µM
Escherichia coli [10]
  Activity: 110%
Staphylococcus aureus [11]
  MIC95: 1 µM
Lipopolysaccharide (LPS)
  Activity: Dose-dependent effect
Candida parapsilosis
  MFC<=99.9: 8 µM
Escherichia coli [12]
  MIC95: 2 µM
Candida albicans [15]
  MFC<=99.9: 8 µM
Candida albicans [16]
  Ratio: 4
Candida albicans [14]
  MIC95: 16 µM
[17]
  Activity: 216 to 220 nm
[18]
  Wavelength of maximum dichroic band: 200 nm

## H-AARRILRWIFR-NH2
[1]
  MIC95: 4 µM
Candida albicans [2]
  MIC95: 8 µM
[3]
  MBC: 8 µM
Staphylococcus aureus [4]
  MIC95: 4 µM
Candida tropicalis
  MFC<=99.9: 4 µM
Candida albicans [5]
  MIC95: 8 µM
[6]
  Activity: 208 to 222 nm
Staphylococcus aureus [7]
  MIC95: 8 µM
[8]
  selectivity ratio: 45.2
Salmonella typhimurium
  MIC95: 4 µM
Staphylococcus aureus [11]
  MIC95: 4 µM
Candida parapsilosis
  MFC<=99.9: 16 µM
Escherichia coli [12]
  MIC95: 8 µM
Candida albicans [15]
  MFC<=99.9: 8 µM
Candida albicans [16]
  Ratio: 4
Candida albicans [14]
  MIC95: 32 µM
